Measured values: ChEMBL document CHEMBL1159115, “Piperidine-derived gamma-secretase modulators” (Bioorg Med Chem Lett, 2010)

Legend:
[1] = molecular target: Gamma-secretase; test: Inhibition of gamma-secretase in human SHSY5Y cells expressing human recombinant APP assessed as amyloid beta40 formation by ELISA; assay type: cell-based; details: sh-sy5y; in the assay text read “amyloid beta42 formation” for “amyloid beta40 formation”
In short: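 SH-SY5Y cells overexpressing human APP Swedish variant exposed to compound for 48 h; Aβ40 (and Aβ42) in the cell medium quantified by ELISA, either Meso Scale Discovery or AlphaLISA format. Compounds also cross-screened for inhibition of Notch processing.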

[2] = molecular target: Gamma-secretase; test: Inhibition of gamma-secretase in human SHSY5Y cells expressing human recombinant APP assessed as decrease in total Abeta level after 24 hrs by DELFIA; assay type: cell-based; details: sh-sy5y
[3] = Inhibition of gamma-secretase expressed in african green monkey CV1 cells coexpressing Gal4 DNA-binding/transactivation domain assessed as inhibition of notch processing by luciferase reporter assay; assay type: cell-based; details: CV-1
[4] = system: CV-1; test: Inhibition of gamma-secretase expressed in african green monkey CV1 cells coexpressing Gal4 DNA-binding/transactivation domain assessed as inhibition of notch processing by luciferase reporter assay at 20 uM; assay type: cell-based
[5] = molecular target: Gamma-secretase; test: Inhibition of gamma-secretase in human SHSY5Y cells expressing human recombinant APP assessed as amyloid beta42 formation by ELISA; assay type: cell-based; details: sh-sy5y; in the assay text read “amyloid beta40 formation” for “amyloid beta42 formation”
In short: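 SH-SY5Y cells overexpressing human APP Swedish variant were incubated with compound for 48 h. Secreted Aβ42 and Aβ40 were measured by immunoassay (MSD electrochemiluminescence or AlphaLISA).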

[6] = system: SH-SY5Y; test: Cytotoxicity against human SH-SY5Y cells after 24 hrs by WST1 assay; assay type: cell-based
[7] = molecular target: Gamma-secretase; test: Inhibition of gamma-secretase in human SHSY5Y cells expressing human recombinant APP assessed as effect on Abeta40 level after 24 hrs by DELFIA; assay type: cell-based; details: sh-sy5y
[8] = molecular target: T1, Gamma-secretase (Homo sapiens) (UniProt Q96BI3+Q9NZ42+Q8WW43+P49768+Q92542+P49810); test: (§1) Inhibition of gamma-secretase in human SHSY5Y cells expressing human recombinant APP assessed as increase in Abeta38 level after 24 hrs by DELFIA; assay type: cell-based; details: SH-SY5Y
[9] = molecular target: Gamma-secretase; test: as §1; assay type: cell-based; details: sh-sy5y
[10] = molecular target: T1, Gamma-secretase (Homo sapiens); test: (§2) Inhibition of gamma-secretase in human SHSY5Y cells expressing human recombinant APP assessed as decrease in Abeta42 level after 24 hrs by DELFIA; assay type: cell-based; details: SH-SY5Y
[11] = molecular target: Gamma-secretase; test: as §2; assay type: cell-based; details: sh-sy5y
[12] = molecular target: T1, Gamma-secretase (Homo sapiens); test: Inhibition of gamma-secretase in human SHSY5Y cells expressing human recombinant APP assessed as amyloid beta40 formation at 20 uM by ELISA; details: SH-SY5Y
[13] = Clearance in rat blood at 1 mg/kg, iv and 2 mg/kg, po; assay type: ADME, organism-based
In short: (§3)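 Rat PK: iv 1 mg/kg paired with oral 3 mg/kg or 2 mg/kg; values are the mean from three animals. Oral bioavailability was measured with the sodium salt in 1% methylcellulose vehicle.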

[14] = Half life in rat at 1 mg/kg, iv and 2 mg/kg, po; assay type: ADME, organism-based; details: in vivo; in short: as §3
[15] = Volume of distribution at steady state in dog at 1 mg/kg, iv and 1 mg/kg, po; assay type: ADME, organism-based, Canis lupus familiaris; details: in vivo, read-out: Vdss
In short: (§4)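 Dog PK: iv and oral doses each 1 mg/kg; data from a single animal. Oral bioavailability was measured with the sodium salt in 1% methylcellulose vehicle.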

[16] = Oral bioavailability in rat at 2 mg/kg; assay type: ADME, organism-based; details: in vivo; in short: as §3
[17] = Clearance in dog blood at 1 mg/kg, iv and 1 mg/kg, po; assay type: ADME, organism-based, Canis lupus familiaris; in short: as §4
[18] = Volume of distribution at steady state in rat at 1 mg/kg, iv and 2 mg/kg, po; assay type: ADME, organism-based; details: in vivo, read-out: Vdss; in short: as §3
[19] = Half life in dog at 1 mg/kg, iv and 1 mg/kg, po; assay type: ADME, organism-based, Canis lupus familiaris; details: in vivo; in short: as §4
[20] = Oral bioavailability in dog at 1 mg/kg; assay type: ADME, organism-based, Canis lupus familiaris; details: in vivo; in short: as §4

Row | SMILES | pIC50 [1] | IC50 [3] | inhibition [4] | pIC50 [5] | inhibition [12] | other results
1 | O=C([O-])C[C@@H]1CCN([C@@H](c2ccc(C(F)(F)F)nc2)C2CC2)[C@H](c2ccc(C(F)(F)F)cc2)C1.[Na+] | 5.1 | > 20 µM | 23% | 4.3 |  | pIC50 [2]: < 4; IC50 [6]: > 100 µM; pIC50 [7]: < 4; Activity [8]: Dose-dependent effect; pEC50 [9]: 5; Activity [10]: Dose-dependent effect; pIC50 [11]: 6
2 | O=C(O)Cc1ccc(-c2ccc(C(F)(F)F)cc2)c(-c2ccc(C(F)(F)F)cc2)c1 | 5.7 | > 20 µM | 23% | < 4.7 | 13% | pIC50 [2]: < 4; IC50 [6]: > 100 µM; pIC50 [7]: < 4; Activity [8]: Dose-dependent effect; pEC50 [9]: 5.1; Activity [10]: Dose-dependent effect; pIC50 [11]: 5.7
3 | CCCCCC[C@H](c1ccc(C(F)(F)F)nc1)N1CC[C@@H](CC(=O)[O-])C[C@H]1c1ccc(C(F)(F)F)cc1.[Na+] | 6.3 | 5.01 µM |  | 4.8 |  | pIC50 [2]: 4; IC50 [6]: > 100 µM; pIC50 [7]: 4.6; Activity [8]: Dose-dependent effect; pEC50 [9]: 6.3; Activity [10]: Dose-dependent effect; pIC50 [11]: 6
4 | O=C([O-])C[C@@H]1CCN([C@H](CC2CCC2)c2ccc(C(F)(F)F)nc2)[C@H](c2ccc(C(F)(F)F)cc2)C1.[Na+] | 6.6 | > 20 µM | 17% | 5.5 |  | 
5 | CC(C)C[C@H](c1ccc(C(F)(F)F)nc1)N1CC[C@@H](CC(=O)[O-])C[C@H]1c1ccc(C(F)(F)F)cc1.[Na+] | 6.2 | > 20 µM | 25% | 4.5 |  | 
6 | CC(C)[C@H](O)C(=O)N[C@@H](C)C(=O)N[C@@H]1C(=O)N(C)CCc2ccccc21 [SEMAGACESTAT] | 7.4 | 0.316 µM |  | 7.4 |  | pIC50 [2]: 7; IC50 [6]: > 100 µM; pIC50 [7]: 6.7; Activity [8]: Dose-dependent effect; pEC50 [9]: 6.9; Activity [10]: Dose-dependent effect; pIC50 [11]: 6.9
7 | CCCCC[C@H](c1ccc(C(F)(F)F)nc1)N1CC[C@@H](CC(=O)[O-])C[C@H]1c1ccc(C(F)(F)F)cc1.[Na+] | 5.9 | 15.8 µM |  | 5.1 |  | 
8 | CC(C)CC[C@H](c1ncc(C(C)C)cn1)N1CC[C@@H](CC(=O)[O-])C[C@H]1c1ccc(C(F)(F)F)cc1.[Na+] | 6.1 | > 20 µM | 27% | < 4.7 | 22% | 
9 | CC(C)CC[C@H](c1cnc(C(F)(F)F)nc1)N1CC[C@@H](CC(=O)[O-])C[C@H]1c1ccc(C(F)(F)F)cc1.[Na+] | 6.4 | 20 µM |  | 4.7 |  | 
10 | CC(C)CC[C@H](c1cnc(C(F)(F)F)cn1)N1CC[C@@H](CC(=O)[O-])C[C@H]1c1ccc(C(F)(F)F)cc1.[Na+] | 6.4 | > 20 µM | 21% | 4.7 |  | 
11 | O=C([O-])C[C@@H]1CCN([C@H](c2ccc(C(F)(F)F)cc2)c2ccc(C(F)(F)F)nc2)[C@H](c2ccc(C(F)(F)F)cc2)C1.[Na+] | 5.9 | 7.94 µM |  | <= 4.8 | 33% | 
12 | CC[C@H](c1ccc(C(F)(F)F)nc1)N1CC[C@@H](CC(=O)[O-])C[C@H]1c1ccc(C(F)(F)F)cc1.[Na+] | 5 | > 20 µM | 10% | < 4.7 | 20% | 
13 | CCC[C@@H](C(=O)O)c1cc(OCc2ccccc2)cc(-c2ccc(C(F)(F)F)cc2)c1 |  | > 20 µM | 20% | <= 4.8 | 32% | IC50 [1]: 3.98 µM; pIC50 [2]: < 4; IC50 [6]: > 100 µM; pIC50 [7]: < 4; Activity [8]: Dose-dependent effect; pEC50 [9]: 5.9; Activity [10]: Dose-dependent effect; pIC50 [11]: 5.8
14 | COCCC[C@H](c1ccc(C(F)(F)F)nc1)N1CC[C@@H](CC(=O)[O-])C[C@H]1c1ccc(C(F)(F)F)cc1.[Na+] | 5 | > 20 µM | 10% | 4.5 |  | 
15 | O=C([O-])C[C@@H]1CCN([C@H](Cc2ccccc2)c2ccc(C(F)(F)F)nc2)[C@H](c2ccc(C(F)(F)F)cc2)C1.[Na+] | 5.8 | > 20 µM | 34% | 5 |  | 
16 | CCCC[C@H](c1ccc(C(F)(F)F)nc1)N1CC[C@@H](CC(=O)[O-])C[C@H]1c1ccc(C(F)(F)F)cc1.[Na+] | 6.2 | > 20 µM | 33% | 4.8 |  | pIC50 [2]: < 4; IC50 [6]: > 100 µM; pIC50 [7]: 4.4; Activity [8]: Dose-dependent effect; pEC50 [9]: 5.5; Activity [10]: Dose-dependent effect; pIC50 [11]: 6
17 | O=C([O-])C[C@@H]1CCN([C@H](CCc2ccccc2)c2ccc(C(F)(F)F)nc2)[C@H](c2ccc(C(F)(F)F)cc2)C1.[Na+] | 5.7 | > 20 µM | 32% | < 4.7 | 40% | 
18 | CC(C)CC[C@H](c1ccc(C2CC2)nc1)N1CC[C@@H](CC(=O)[O-])C[C@H]1c1ccc(C(F)(F)F)cc1.[Na+] | 6.2 | > 20 µM | 15% | < 4.7 | 31% | 
19 | CC(C)[C@H](c1ccc(C(F)(F)F)nc1)N1CC[C@@H](CC(=O)[O-])C[C@H]1c1ccc(C(F)(F)F)cc1.[Na+] | 5.4 | > 20 µM | 21% | < 4.7 | 24% | pIC50 [2]: < 4; IC50 [6]: > 100 µM; pIC50 [7]: < 4; Activity [8]: Dose-dependent effect; pEC50 [9]: 5; Activity [10]: Dose-dependent effect; pIC50 [11]: 6
20 | O=C([O-])C[C@@H]1CCN([C@@H](c2ccc(C(F)(F)F)nc2)C2CCCCC2)[C@H](c2ccc(C(F)(F)F)cc2)C1.[Na+] | 5.4 |  |  | 4.6 |  | 
21 | CC(C)CC[C@H](c1ccnc(C(F)(F)F)n1)N1CC[C@@H](CC(=O)[O-])C[C@H]1c1ccc(C(F)(F)F)cc1.[Na+] | 6.4 | 3.98 µM |  | 4.9 |  | 
22 | CC(C)CC[C@H](c1ccc(C(F)(F)F)nn1)N1CC[C@@H](CC(=O)[O-])C[C@H]1c1ccc(C(F)(F)F)cc1.[Na+] | 5.9 | > 20 µM | 17% | 4.6 |  | 
23 | CC(C)CC[C@H](c1ccc(C(F)(F)F)cn1)N1CC[C@@H](CC(=O)[O-])C[C@H]1c1ccc(C(F)(F)F)cc1.[Na+] | 6.5 | 12.6 µM |  | 4.9 |  | 
24 | CC(C)CC[C@H](c1ncc(C(F)(F)F)cn1)N1CC[C@@H](CC(=O)[O-])C[C@H]1c1ccc(C(F)(F)F)cc1.[Na+] | 6.1 | 25.1 µM |  | < 4.7 | 17% | clearance [13]: 9 mL/min/kg; half-life [14]: 3 h; Vd [15]: 1.2 L/kg; bioavailability [16]: 95%; clearance [17]: 5 mL/min/kg; Vd [18]: 3 L/kg; half-life [19]: 3.1 h; bioavailability [20]: > 100%
25 | Cc1cccc([C@@H](CCC(C)C)N2CC[C@@H](CC(=O)[O-])C[C@H]2c2ccc(C(F)(F)F)cc2)n1.[Na+] | 5.9 | > 20 µM | 4% | 4.8 |  | 
